One experiment relates to HCT-116. The experiment in a line: Antitumor activity against Homo sapiens (human) HCT116 cells. The experiment is classed as functional, cell-based. Put shortly:
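Cytotoxicity toward human HCT116 colon cancer cells measured by sulforhodamine B assay in 96-well format.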

Experiment [1] deals with Nicotiana tabacum. In words: Inhibition of Nicotiana tabacum (tobacco) root growth assessed as inhibition of root elongation. The class given is functional, organism-based. The method, boiled down: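 In vitro tobacco root growth assay on germinating seeds; root elongation scored, EC50 derived.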
Experiment [2] deals with Nicotiana tabacum. In words: Mitotic arrest in Nicotiana tabacum (tobacco) root suspension-cultured cells assessed as accumulation of cells in metaphase by cytological staining assay. The experiment is classed as functional. Put shortly:
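Suspension-cultured tobacco cells were treated with the compound, and their chromosomes were cytologically stained. The read-out was mitotic index, meaning the fraction of cells in mitosis, with arrest scored as cells accumulating in metaphase.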

Experiment [3] has as its system Tubulin (Bos taurus). In words: Displacement of [3H]colchicine from Bos taurus (bovine) brain tubulin by competition assay. (In general: Loss of bound radioactivity is the signal in a displacement assay; it reports binding, not function.)
The subject of experiment [4] is Tubulin (Bos taurus). The experiment in a line: Inhibition of Bos taurus (bovine) brain tubulin polymerization at 200 uM.

A word on the EC50: it is the concentration giving half of the maximal effect.

Calls of active or inactive are those of the source. No cut-off for these calls is given here.

Regarding `COc1ccc(-c2ccc(OC)c(OC)c2OC)cc1` [2,3,4,4'-TETRAMETHOXYBIPHENYL], the EC50 is 1.52 µM in the experiment on HCT-116 (Homo sapiens, HCT-116) and over 100 µM in the experiment on Nicotiana tabacum [1] (Nicotiana tabacum).
On to `COc1ccc([C@@H]2CC=CC[C@H]2[N+](=O)[O-])c(OC)c1OC` (single isomer, unassigned), for which the EC50 came out at 71 µM with HCT-116 (Homo sapiens, HCT-116) and 1.96 µM in the experiment with Nicotiana tabacum [1].
On to `O=[N+]([O-])[C@@H]1CC=CC[C@H]1c1ccccc1` (mixture of isomers), for which the EC50 in the experiment on HCT-116 (Homo sapiens, HCT-116) is 174 µM; in the experiment with Nicotiana tabacum [1] (Nicotiana tabacum), over 100 µM.
On to `COc1cc2c(c(OC)c1OC)-c1ccc(OC)c(=O)cc1[C@@H](NC(C)=O)CC2` [COLCHICINE], for which the result with Nicotiana tabacum [2] was Active. For the same molecule, the EC50 was found to be 0.02 µM with HCT-116 (Homo sapiens, HCT-116) and 356 µM in the experiment with Nicotiana tabacum [1] (Nicotiana tabacum).
With `COc1ccc(-c2ccc(OC)c(OC)c2OC)c(C)c1`, the EC50 with HCT-116 (Homo sapiens, HCT-116) is 0.78 µM; with Nicotiana tabacum [1] (Nicotiana tabacum), over 100 µM.
`COc1ccc([C@@H]2CC=CC[C@H]2[N+](=O)[O-])c(OC)c1OC` (racemic) [listing 1 of 2 here]: the inhibition result in the experiment with Tubulin (Bos taurus) [3] and in the experiment on Tubulin (Bos taurus) [4] was “Active” in each case. The result in the experiment on Nicotiana tabacum [2] was Active.
With `COc1ccc([C@H]2CC=CC[C@H]2C#N)c(OC)c1OC` (single isomer, unassigned; enantiomer II), the EC50 was 45 µM with HCT-116 (hct-116) and over 25 µM with Nicotiana tabacum [1] (Nicotiana tabacum).
Regarding `COc1ccc([C@@H]2CC=CC[C@H]2[N+](=O)[O-])c(OC)c1OC` (single isomer, unassigned; enantiomer I), the results for the EC50 in the experiment with HCT-116 (hct-116) and in the experiment with Nicotiana tabacum [1] were 79 µM and 0.1 µM, respectively.
For `COc1ccc(C2CC=CCC2C#N)c(OC)c1OC` (mixture of isomers), the EC50 with HCT-116 (Homo sapiens, HCT-116) is 113 µM; in the experiment on Nicotiana tabacum [1] (Nicotiana tabacum), 2.29 µM. In addition, in the experiment with Tubulin (Bos taurus) [4], the inhibition entry was “Active”.
`COc1ccc([C@H]2CC=CC[C@@H]2C#N)c(OC)c1OC` (single isomer, unassigned; enantiomer I): the EC50 is 136 µM with HCT-116 (hct-116) and 0.667 µM in the experiment with Nicotiana tabacum [1].
For `COc1ccc([C@@H]2CC=CC[C@H]2[N+](=O)[O-])c(OC)c1OC` (racemic) [listing 2 of 2 here], the EC50 with HCT-116 (hct-116) is 85 µM; in the experiment with Nicotiana tabacum [1] it was 0.27 µM.
Turning to `COc1ccc(-c2ccc(OC)c(OC)c2OC)c([N+](=O)[O-])c1`, the EC50 with HCT-116 (Homo sapiens, HCT-116) is 2.65 µM; in the experiment with Nicotiana tabacum [1] (Nicotiana tabacum), over 100 µM.
As for `COc1ccc(-c2ccc(OC)c(OC)c2OC)c(C#N)c1`, the EC50 is 0.58 µM in the experiment on HCT-116 (Homo sapiens, HCT-116) and over 100 µM in the experiment on Nicotiana tabacum [1] (Nicotiana tabacum).
`COc1ccc(-c2ccccc2C#N)c(OC)c1OC`: the EC50 with HCT-116 (Homo sapiens, HCT-116) was 13.8 µM; with Nicotiana tabacum [1] (Nicotiana tabacum), over 100 µM.
The corresponding values for `COc1cccc([C@@H]2CC=CC[C@H]2[N+](=O)[O-])c1` (racemic) are 143 µM and 3.78 µM.
The corresponding values for `COc1ccc(-c2ccccc2[N+](=O)[O-])c(OC)c1OC` are 19.6 µM and 52 µM.
`COc1ccc([C@H]2CC=CC[C@H]2C#N)c(OC)c1OC` (single isomer, unassigned): the EC50 with HCT-116 (hct-116) worked out at 142 µM.
In the case of `COc1ccc([C@H]2CC=CC[C@@H]2C#N)c(OC)c1OC` (single isomer, unassigned; enantiomer II), the EC50 in the experiment on HCT-116 (hct-116) worked out at 47 µM; with Nicotiana tabacum [1], 7.17 µM.

These data come from ChEMBL document CHEMBL3046889, “Structure-activity relationships of phenylcyclohexene and biphenyl antitubulin compounds against plant and mammalian cells” (Bioorg Med Chem Lett, 2001).
